Sampled rows, rich in hits. Any-hit rate of the full collection: about 2.8%.
DENV2 CPE rescue: inhibitors of DENV2 cytopathic effect; DENV2-infected cells, cytopathic effect rescue, plate reader; AID 651640; 350,000 tested, 1.7% active; CPE inhibition, % at 9.99 µM; in the data active means CPE inhibition above about 20%, passing the limit was not always enough; inconclusive means no clear call, values can overlap the other calls; tested in BHK-21 cells;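 further: 0% = median of neutral control wells and 100% = median of positive control wells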
SIRT5 block: sirtuin-5 (human) deacylase inhibition; Q9NXA8; Purified SirT5, succinyl-peptide AMC, trypsin-coupled fluorescence; inhibition, % at 15 µM; 330,000 tested, 1.1% active; AID 652115; in the data active means inhibition above about 15%; inconclusive means no clear call, values can overlap the other calls
E-sel inducer: induces E-selectin expression in human endothelial cells | P16581 | HUVEC E-selectin immunofluorescence imaging; normalized: neutral wells 0, TNF-alpha wells 100 | activation, % at 7.58 µM | 260,000 tested, 0.37% active | AID 686992;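 active means mean E-selectin-positive cell signal at least 10% of the positive control, reached in at least 60% of replicates, without over 20% cell loss; inconclusive means no rule given, readout overlaps actives, possibly toxicity-flagged; inactive means the rest, including those meeting only one limit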
Target sequence (P16581 whole entry, looked up): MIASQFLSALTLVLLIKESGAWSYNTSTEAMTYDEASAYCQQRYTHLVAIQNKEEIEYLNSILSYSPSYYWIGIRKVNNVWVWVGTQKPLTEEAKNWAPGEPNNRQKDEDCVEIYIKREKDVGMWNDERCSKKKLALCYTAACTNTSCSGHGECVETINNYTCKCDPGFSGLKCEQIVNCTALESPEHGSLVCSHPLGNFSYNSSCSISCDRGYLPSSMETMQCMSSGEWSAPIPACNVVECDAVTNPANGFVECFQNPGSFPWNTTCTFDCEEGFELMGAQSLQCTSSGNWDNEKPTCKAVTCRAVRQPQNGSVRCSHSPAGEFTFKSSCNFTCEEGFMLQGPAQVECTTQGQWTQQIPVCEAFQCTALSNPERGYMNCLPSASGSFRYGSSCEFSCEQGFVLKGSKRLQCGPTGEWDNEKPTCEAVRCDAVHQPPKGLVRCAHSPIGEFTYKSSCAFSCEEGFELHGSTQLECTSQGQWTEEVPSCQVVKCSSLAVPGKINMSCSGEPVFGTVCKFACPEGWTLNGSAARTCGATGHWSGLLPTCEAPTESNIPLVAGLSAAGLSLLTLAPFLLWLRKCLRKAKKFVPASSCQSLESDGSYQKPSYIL
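Assay system: HUVEC primary endothelial cells. Input: 3,000 HUVEC seeded per well. Doses: one compound dose added by pin transfer. Read-out basis: % PE-positive cells. Benchmarks: TNF-alpha high, DMSO low. Detection: immunofluorescence imaging. Buffer or medium: EGM-2, gelatin.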
Active calls of the source: *; ? = inconclusive; nt = not tested or not shown.

SMILES	DENV2 CPE rescue	SIRT5 block	E-sel inducer
COc1ccc(CN2C(=O)C3C4C=CC(C4)C3C2=O)cc1 (stereo unspecified)	7	2	nt
COc1ccc2c3c(n(C)c2c1)[C@H](CO)N(S(C)(=O)=O)CC31CCN(CC2CCCC2)CC1	-9	0	0
CCCNC(=O)N1[C@H](CO)[C@@H](c2ccccc2)[C@H]1CNC(=O)c1ccc(F)cc1	36	nt	0
COc1ccc(NC(=O)N(C)C[C@@H]2Oc3ccc(NS(=O)(=O)c4cn(C)cn4)cc3CC(=O)N([C@@H](C)CO)C[C@H]2C)cc1	?	5	-3
O=C(NCC[C@H]1CC[C@H](NC(=O)C2CCOCC2)[C@@H](CO)O1)Nc1ccc(Cl)cc1	0	-3	-1
Cc1ccc(C(=O)NC2CCCc3c2cnn3-c2ccc(F)cc2F)cn1 (stereo unspecified)	7	20*	0
CCOC(=O)C1=C(C)NC(=O)C(C#N)C1c1ccncc1 (stereo unspecified)	36*	2	nt
COc1ccc(S(=O)(=O)Nc2ccc3c(c2)CC(=O)N([C@H](C)CO)C[C@@H](C)[C@@H](CN(C)CC2CCCCC2)O3)cc1	-2	7	0
CCNC(=O)C[C@@H]1CC[C@@H]2[C@H](COc3ccc(NC(=O)Nc4ccc(Cl)cc4)cc3C(=O)N2C)O1	1	3	0
CC(C)C(=O)Nc1cccc(COc2ccccc2CN(Cc2ccccc2)C(=O)OC(C)(C)C)c1	-2	18*	5
CCC(=O)N1Cc2cc(C(=O)NCC(F)(F)F)nc(-c3cccc(-c4cncnc4)c3)c2[C@@H]1CCO	1	-2	nt
COc1ccc2c3c(n(C)c2c1)[C@H](CO)N(Cc1ccccc1OC)CC31CN(CC2CCOCC2)C1	-14	nt	0
C[C@@H]1CN([C@H](C)CO)S(=O)(=O)c2ccc(C3=CCCC3)cc2O[C@H]1CN(C)C(=O)c1ccncc1	45*	-11	0
O=C(c1cc(C2CC2)on1)N1CCCC(N2CCN(c3cccc(C(F)(F)F)c3)CC2)C1 (stereo unspecified)	30*	-11	0
C[C@@H]1CN([C@H](C)CO)C(=O)c2cc(N(C)C)ccc2O[C@H]1CN(C)Cc1ccc(C(=O)O)cc1	2	1	267*
O=C(c1cccc(F)c1)N1CC2(C1)[C@@H](c1ccccc1)[C@@H](CO)N2C(=O)C1CCCC1	78*	-15	0
O=C(OCCOc1ccccc1)c1cc(S(=O)(=O)N2CCOCC2)ccc1Cl	-4	-2	0
N#Cc1ccc(-c2ccc3c(c2)[C@H]2[C@H](CCN2C(=O)C2CCC2)[C@H](CO)N3)cc1	35*	-5	1
Cc1cc(C(=O)Nc2ccc3c(c2)C(=O)N(C)[C@H]2CC[C@H](CC(=O)N[C@@H](C)c4ccccc4)O[C@H]2CO3)no1	-7	-1	0
C/C=C/c1cnc2c(c1)C(=O)N([C@@H](C)CO)C[C@H](C)[C@@H](CN(C)C(=O)CN1CCOCC1)O2	-7	-1	0
Cc1noc(C)c1NC(=O)N(C)C[C@@H]1Oc2c(cccc2N(C)C)C(=O)N([C@H](C)CO)C[C@H]1C	-7	-1	0
C[C@H](CO)N1C[C@H](C)[C@@H](CN(C)C(=O)CCCN(C)C)OCCCC[C@H](C)Oc2ccc(NS(=O)(=O)c3cccs3)cc2C1=O	-5	-3	0
C/C(Cl)=C\Cn1c(O)c(N=NC(N)=S)c2ccccc21	-2	2	1
C=CC[C@H](CC(=O)N(CCO)Cc1ccccc1)C(=O)N[C@@H](COC(=O)[C@H](CC=C)CC(=O)OC(C)(C)C)Cc1c[nH]c2ccccc12	0	27*	1
CC=Cc1ccc2n(c1=O)C[C@@H]1[C@@H](CO)[C@H](C(=O)NC3CCC3)[C@H]2N1C(=O)c1ccccn1 (mixture of isomers)	-1	0	0
COc1ccc(S(=O)(=O)N(C)C[C@H]2OCCCC[C@@H](C)Oc3ccc(NS(=O)(=O)c4ccc(F)cc4)cc3C(=O)N([C@@H](C)CO)C[C@@H]2C)cc1	-4	23*	1
CN(C)CC#Cc1cccc(-c2nc(C(=O)O)cc3c2[C@H](CCO)N(S(=O)C(C)(C)C)C3)c1 (stereo partly specified)	-4	-2	nt
COc1ccc2c3c(n(C)c2c1)[C@@H](CO)N(Cc1ccncc1)CC31CCN(C(=O)C2CCC2)CC1	0	2	0
COc1ccc(CNC(=O)C[C@H]2C=C[C@H](NC(=O)Nc3ccc4c(c3)OCO4)[C@H](CO)O2)cc1	-5	-3	0
CO[C@@H]1CN(C)C(=O)c2cc(NC(=O)NC(C)C)ccc2OC[C@@H](C)N(Cc2ccc(-c3ccccn3)cc2)C[C@@H]1C	-4	4	0

Screening data as filed in PubChem BioAssay.
